Reference: ChEMBL document CHEMBL3098105, “7,7'-Diazaindirubin--a small molecule inhibitor of casein kinase 2 in vitro and in cells” (Bioorg Med Chem, 2014)
Calls of active or inactive are those of the source. The rule behind the calls is not given here.

Tests used:
[1] = biological target: Vascular endothelial growth factor receptor 1 (Homo sapiens) (UniProt P17948); experiment: Inhibition of human Flt1 assessed as residual activity at 1 uM relative to control
[2] = biological target: Serine/threonine-protein kinase pim-1 (Homo sapiens) (UniProt P11309); experiment: Inhibition of human Pim-1 assessed as residual activity at 1 uM relative to control
[3] = biological target: Tyrosine-protein kinase Fyn (Homo sapiens) (UniProt P06241); experiment: Inhibition of human Fyn assessed as residual activity at 1 uM relative to control
[4] = biological target: Tyrosine-protein kinase receptor UFO (Homo sapiens) (UniProt P30530); experiment: Inhibition of human Axl assessed as residual activity at 1 uM relative to control
[5] = system: CCRF-CEM; experiment: Antiproliferative activity against human CCRF-CEM cells after 3 days by sulforhodamine B assay; type: functional; settings: 72 h
Outline: (§1)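 Tested in the NCI 60 cell line panel. GI50 is the concentration giving 50% inhibition of cell growth, and values are the mean of two series of tests.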

[6] = biological target: T1, Serine/threonine-protein kinase Chk1 (Homo sapiens) (UniProt O14757); experiment: Inhibition of CHK1 (unknown origin) assessed as residual activity at 1 uM relative to control
T1 sequence (whole entry): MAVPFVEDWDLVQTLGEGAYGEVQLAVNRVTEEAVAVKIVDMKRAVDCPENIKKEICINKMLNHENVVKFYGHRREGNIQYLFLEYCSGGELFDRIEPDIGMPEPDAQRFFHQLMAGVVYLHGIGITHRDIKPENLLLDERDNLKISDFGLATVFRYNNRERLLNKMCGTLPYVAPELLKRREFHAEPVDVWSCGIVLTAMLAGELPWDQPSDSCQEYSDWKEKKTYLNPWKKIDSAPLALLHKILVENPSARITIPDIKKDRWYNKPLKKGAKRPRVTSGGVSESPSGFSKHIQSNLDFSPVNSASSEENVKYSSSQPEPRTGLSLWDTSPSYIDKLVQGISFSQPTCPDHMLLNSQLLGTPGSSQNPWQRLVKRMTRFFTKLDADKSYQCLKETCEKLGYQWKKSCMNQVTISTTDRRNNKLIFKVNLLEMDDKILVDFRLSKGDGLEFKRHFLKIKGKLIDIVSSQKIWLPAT

[7] = system: NCI-H460; experiment: Antiproliferative activity against human NCI-H460 cells after 3 days by sulforhodamine B assay; type: functional; settings: NCI-H460, 72 h; outline: as §1
[8] = biological target: Protein kinase C eta type (Homo sapiens) (UniProt P24723); experiment: Inhibition of human PKCeta assessed as residual activity at 1 uM relative to control
[9] = species: Homo sapiens; experiment: Inhibition of human PKA assessed as residual activity at 1 uM relative to control
[10] = biological target: Phosphorylase b kinase gamma catalytic chain, liver/testis isoform (Homo sapiens) (UniProt P15735); experiment: Inhibition of human PhKgamma2 assessed as residual activity at 1 uM relative to control
[11] = system: MCF7; experiment: Cell cycle arrest in human MCF7 cells assessed as accumulation at G1 phase at 0.5 uM after 24 hrs using propidium iodide staining by FACS analysis (reference value: 57.74%); type: functional
[12] = biological target: SRSF protein kinase 1 (Homo sapiens) (UniProt Q96SB4); experiment: Inhibition of human SRPK1 assessed as residual activity at 1 uM relative to control
[13] = system: MCF7; experiment: Cell cycle arrest in human MCF7 cells assessed as accumulation at sub-G1 phase at 1 uM after 24 hrs using propidium iodide staining by FACS analysis (reference value: 0.17%); type: functional
[14] = biological target: Mast/stem cell growth factor receptor Kit (Homo sapiens) (UniProt P10721); experiment: Inhibition of KIT (unknown origin) assessed as residual activity at 10 uM relative to control
[15] = system: UACC-62; experiment: Antiproliferative activity against human UACC62 cells after 3 days by sulforhodamine B assay; type: functional; settings: UACC-62, 72 h
[16] = system: MCF7; experiment: Induction of late stage apoptosis in human MCF7 cells expressing CK2 at 0.25 to 4 uM after 24 hrs using propidium iodide/annexin V staining by FACS analysis; type: functional, cell-based
Outline: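 MCF7 cells were then treated for 24 h, stained with FITC-annexin V in HEPES pH 7.4 binding buffer with 1.8 mM CaCl2 (15 min, dark, room temperature), then with PI (10 min), and analysed by FACS.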

[17] = biological target: Ephrin type-A receptor 2 (Homo sapiens) (UniProt P29317); experiment: Inhibition of human EphA2 assessed as residual activity at 1 uM relative to control
[18] = system: NCI-H522; experiment: Antiproliferative activity against human NCI-H522 cells after 3 days by sulforhodamine B assay; type: functional; settings: NCI-H522, 72 h; outline: as §1
[19] = biological target: Protein-tyrosine kinase 6 (Homo sapiens) (UniProt Q13882); experiment: Inhibition of human BRK assessed as residual activity at 1 uM relative to control
[20] = biological target: Tyrosine-protein kinase receptor TYRO3 (Homo sapiens) (UniProt Q06418); experiment: Inhibition of human Rse assessed as residual activity at 1 uM relative to control
[21] = biological target: MAP kinase-activated protein kinase 5 (Homo sapiens) (UniProt Q8IW41); experiment: Inhibition of human PRAK assessed as residual activity at 1 uM relative to control
[22] = biological target: Dual specificity protein kinase CLK3 (Homo sapiens) (UniProt P49761); experiment: Inhibition of human CLK3 assessed as residual activity at 1 uM relative to control
[23] = biological target: Proto-oncogene tyrosine-protein kinase receptor Ret (Homo sapiens) (UniProt P07949); experiment: Inhibition of RET (unknown origin) assessed as residual activity at 1 uM relative to control
[24] = system: RPMI-8226; experiment: Antiproliferative activity against human RPMI8226 cells after 3 days by sulforhodamine B assay; type: functional; settings: RPMI-8226, 72 h; outline: as §1
[25] = Antiproliferative activity against human UO31 cells after 3 days by sulforhodamine B assay; type: functional; settings: UO-31, 72 h
[26] = biological target: Tyrosine-protein kinase CSK (Homo sapiens) (UniProt P41240); experiment: Inhibition of human CSK assessed as residual activity at 1 uM relative to control
[27] = biological target: Tyrosine-protein kinase JAK3 (Homo sapiens) (UniProt P52333); experiment: Inhibition of human JAK3 assessed as residual activity at 1 uM relative to control
[28] = biological target: Macrophage-stimulating protein receptor (Homo sapiens) (UniProt Q04912); experiment: Inhibition of human Ron assessed as residual activity at 1 uM relative to control
[29] = biological target: Cytoplasmic tyrosine-protein kinase BMX (Homo sapiens) (UniProt P51813); experiment: Inhibition of human Bmx assessed as residual activity at 1 uM relative to control

Chain of Tyrosine-protein kinase JAK3 (Homo sapiens) (P52333 whole entry): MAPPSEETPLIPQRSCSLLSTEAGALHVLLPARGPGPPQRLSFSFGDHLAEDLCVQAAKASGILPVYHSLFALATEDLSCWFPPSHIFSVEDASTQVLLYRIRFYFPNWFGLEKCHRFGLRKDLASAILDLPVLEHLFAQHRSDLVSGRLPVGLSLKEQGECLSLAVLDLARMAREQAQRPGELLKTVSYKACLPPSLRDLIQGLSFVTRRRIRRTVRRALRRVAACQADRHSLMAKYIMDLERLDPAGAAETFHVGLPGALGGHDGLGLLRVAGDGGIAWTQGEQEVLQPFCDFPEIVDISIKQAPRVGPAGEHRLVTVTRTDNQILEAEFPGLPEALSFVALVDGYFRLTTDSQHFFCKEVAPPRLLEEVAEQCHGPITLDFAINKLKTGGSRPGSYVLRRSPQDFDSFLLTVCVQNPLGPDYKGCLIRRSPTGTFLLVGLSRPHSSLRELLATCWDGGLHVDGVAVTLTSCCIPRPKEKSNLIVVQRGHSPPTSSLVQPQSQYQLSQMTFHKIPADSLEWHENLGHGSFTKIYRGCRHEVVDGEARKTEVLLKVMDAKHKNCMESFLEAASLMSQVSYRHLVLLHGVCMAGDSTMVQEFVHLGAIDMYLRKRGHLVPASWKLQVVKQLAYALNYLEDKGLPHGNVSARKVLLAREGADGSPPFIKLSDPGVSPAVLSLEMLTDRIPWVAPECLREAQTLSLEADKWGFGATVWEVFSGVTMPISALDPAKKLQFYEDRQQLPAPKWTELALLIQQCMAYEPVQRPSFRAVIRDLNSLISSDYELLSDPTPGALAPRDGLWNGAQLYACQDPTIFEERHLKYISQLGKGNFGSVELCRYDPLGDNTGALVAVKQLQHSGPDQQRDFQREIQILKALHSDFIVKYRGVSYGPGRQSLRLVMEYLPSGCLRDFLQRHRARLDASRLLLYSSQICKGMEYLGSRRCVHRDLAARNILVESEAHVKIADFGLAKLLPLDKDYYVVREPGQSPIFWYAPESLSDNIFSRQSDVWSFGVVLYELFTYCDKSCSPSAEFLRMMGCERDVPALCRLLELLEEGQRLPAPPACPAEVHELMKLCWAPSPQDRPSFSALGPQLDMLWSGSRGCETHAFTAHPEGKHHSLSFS
Chain of Serine/threonine-protein kinase pim-1 (Homo sapiens) (P11309 whole entry, looked up): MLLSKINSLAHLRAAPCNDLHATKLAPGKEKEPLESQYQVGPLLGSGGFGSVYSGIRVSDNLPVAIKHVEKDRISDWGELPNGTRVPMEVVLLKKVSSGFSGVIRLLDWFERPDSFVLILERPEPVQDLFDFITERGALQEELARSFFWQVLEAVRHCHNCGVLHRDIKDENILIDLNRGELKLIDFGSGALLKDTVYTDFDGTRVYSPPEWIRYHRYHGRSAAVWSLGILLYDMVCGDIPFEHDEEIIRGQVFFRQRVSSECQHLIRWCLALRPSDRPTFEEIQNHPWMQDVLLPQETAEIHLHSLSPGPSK
Chain of Vascular endothelial growth factor receptor 1 (Homo sapiens) (P17948 whole entry): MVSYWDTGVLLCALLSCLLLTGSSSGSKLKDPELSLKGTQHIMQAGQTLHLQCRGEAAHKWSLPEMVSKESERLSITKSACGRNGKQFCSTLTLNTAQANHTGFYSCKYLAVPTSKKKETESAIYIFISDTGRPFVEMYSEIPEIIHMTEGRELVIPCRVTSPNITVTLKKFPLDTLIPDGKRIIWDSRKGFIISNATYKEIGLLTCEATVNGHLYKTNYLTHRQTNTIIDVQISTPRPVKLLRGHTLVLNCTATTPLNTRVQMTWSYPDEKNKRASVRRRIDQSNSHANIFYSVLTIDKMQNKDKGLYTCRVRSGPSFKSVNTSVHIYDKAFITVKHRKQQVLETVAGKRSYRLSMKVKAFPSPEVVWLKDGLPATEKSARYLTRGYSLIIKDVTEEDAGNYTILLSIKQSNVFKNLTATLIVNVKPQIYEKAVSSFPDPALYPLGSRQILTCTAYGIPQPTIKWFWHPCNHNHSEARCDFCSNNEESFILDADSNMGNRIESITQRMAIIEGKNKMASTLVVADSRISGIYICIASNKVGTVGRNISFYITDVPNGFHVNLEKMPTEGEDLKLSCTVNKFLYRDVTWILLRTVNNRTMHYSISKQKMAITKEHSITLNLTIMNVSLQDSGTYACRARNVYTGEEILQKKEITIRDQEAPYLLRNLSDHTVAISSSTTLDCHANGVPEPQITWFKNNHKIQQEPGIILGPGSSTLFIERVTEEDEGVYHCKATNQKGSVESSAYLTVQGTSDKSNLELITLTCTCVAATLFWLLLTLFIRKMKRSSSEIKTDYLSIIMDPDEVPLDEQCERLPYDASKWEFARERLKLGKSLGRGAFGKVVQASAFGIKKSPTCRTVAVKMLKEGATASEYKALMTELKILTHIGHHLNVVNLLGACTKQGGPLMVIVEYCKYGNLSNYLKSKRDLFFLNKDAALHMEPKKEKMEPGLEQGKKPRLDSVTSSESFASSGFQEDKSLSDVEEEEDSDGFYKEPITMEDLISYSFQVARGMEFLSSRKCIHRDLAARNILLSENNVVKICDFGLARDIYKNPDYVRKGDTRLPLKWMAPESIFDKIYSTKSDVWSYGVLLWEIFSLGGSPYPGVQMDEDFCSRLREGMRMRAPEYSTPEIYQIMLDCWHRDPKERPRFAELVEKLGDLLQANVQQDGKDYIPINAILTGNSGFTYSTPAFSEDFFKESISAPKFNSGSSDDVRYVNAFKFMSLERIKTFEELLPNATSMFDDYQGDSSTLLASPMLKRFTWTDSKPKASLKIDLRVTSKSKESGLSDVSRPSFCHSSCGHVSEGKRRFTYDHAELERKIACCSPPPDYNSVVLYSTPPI
Chain of MAP kinase-activated protein kinase 5 (Homo sapiens) (Q8IW41 whole entry): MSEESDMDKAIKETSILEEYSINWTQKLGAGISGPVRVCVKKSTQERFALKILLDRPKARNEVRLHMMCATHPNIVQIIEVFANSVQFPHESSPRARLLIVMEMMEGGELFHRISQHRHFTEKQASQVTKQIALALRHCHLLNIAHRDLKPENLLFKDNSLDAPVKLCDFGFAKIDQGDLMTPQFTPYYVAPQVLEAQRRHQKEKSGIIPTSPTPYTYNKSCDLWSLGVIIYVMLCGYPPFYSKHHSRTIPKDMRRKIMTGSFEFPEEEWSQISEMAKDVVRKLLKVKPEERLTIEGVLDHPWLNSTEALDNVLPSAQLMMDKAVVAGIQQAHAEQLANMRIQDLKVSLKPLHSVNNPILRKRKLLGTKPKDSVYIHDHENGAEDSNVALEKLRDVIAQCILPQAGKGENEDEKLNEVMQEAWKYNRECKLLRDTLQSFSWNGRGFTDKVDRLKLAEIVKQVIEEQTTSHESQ
Chain of Tyrosine-protein kinase receptor TYRO3 (Homo sapiens) (Q06418 whole entry): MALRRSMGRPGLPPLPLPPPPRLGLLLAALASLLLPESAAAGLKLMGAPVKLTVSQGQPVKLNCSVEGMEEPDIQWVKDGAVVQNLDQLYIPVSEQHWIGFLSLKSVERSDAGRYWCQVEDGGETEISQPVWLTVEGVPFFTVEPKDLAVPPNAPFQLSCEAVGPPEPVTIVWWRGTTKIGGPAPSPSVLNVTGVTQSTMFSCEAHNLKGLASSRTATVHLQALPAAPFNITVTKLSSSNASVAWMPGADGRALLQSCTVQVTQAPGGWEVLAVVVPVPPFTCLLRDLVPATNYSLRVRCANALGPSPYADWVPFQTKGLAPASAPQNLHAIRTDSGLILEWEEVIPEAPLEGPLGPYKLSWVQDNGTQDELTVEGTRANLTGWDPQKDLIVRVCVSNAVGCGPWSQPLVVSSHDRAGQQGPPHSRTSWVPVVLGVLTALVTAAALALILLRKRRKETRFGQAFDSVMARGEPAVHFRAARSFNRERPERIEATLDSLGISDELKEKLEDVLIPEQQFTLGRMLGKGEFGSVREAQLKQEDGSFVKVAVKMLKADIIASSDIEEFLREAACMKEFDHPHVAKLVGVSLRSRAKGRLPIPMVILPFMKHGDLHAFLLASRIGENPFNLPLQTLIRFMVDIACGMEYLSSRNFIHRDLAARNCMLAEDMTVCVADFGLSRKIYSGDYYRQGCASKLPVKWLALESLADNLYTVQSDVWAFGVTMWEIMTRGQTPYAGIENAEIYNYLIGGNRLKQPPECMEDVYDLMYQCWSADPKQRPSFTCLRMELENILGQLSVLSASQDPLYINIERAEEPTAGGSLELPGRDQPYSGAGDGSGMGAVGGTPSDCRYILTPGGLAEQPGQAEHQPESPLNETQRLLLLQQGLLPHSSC
Chain of Phosphorylase b kinase gamma catalytic chain, liver/testis isoform (Homo sapiens) (P15735 whole entry, canonical isoform): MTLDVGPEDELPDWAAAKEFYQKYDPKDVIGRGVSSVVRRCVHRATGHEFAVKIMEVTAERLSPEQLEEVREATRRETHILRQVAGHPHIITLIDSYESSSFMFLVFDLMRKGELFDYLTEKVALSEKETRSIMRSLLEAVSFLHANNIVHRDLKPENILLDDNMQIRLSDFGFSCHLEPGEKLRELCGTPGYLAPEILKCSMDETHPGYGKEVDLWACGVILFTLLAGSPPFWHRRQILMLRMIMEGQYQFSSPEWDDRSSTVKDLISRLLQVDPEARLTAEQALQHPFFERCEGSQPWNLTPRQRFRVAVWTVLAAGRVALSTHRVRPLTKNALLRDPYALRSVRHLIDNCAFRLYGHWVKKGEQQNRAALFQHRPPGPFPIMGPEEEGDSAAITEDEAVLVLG
Chain of Dual specificity protein kinase CLK3 (Homo sapiens) (P49761 whole entry, looked up): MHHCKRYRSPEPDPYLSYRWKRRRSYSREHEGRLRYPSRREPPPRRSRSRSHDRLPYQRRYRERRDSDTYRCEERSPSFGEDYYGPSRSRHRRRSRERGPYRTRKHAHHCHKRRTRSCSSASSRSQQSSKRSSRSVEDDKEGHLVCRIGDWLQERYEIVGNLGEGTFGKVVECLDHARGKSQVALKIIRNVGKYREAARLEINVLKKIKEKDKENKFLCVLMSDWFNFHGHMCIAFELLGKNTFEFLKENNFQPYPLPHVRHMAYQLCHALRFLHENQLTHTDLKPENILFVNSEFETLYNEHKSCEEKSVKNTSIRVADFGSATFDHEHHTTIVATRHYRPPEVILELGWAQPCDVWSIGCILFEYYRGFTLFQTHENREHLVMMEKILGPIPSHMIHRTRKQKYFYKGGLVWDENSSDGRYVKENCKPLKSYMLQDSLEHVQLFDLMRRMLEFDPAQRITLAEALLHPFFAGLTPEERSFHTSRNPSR

Activity [1]: 96%
Activity [2]: 108%
Activity [3]: 124%
Activity [4]: 92%
GI50 [5]: 2.74 µM
Activity [6]: 99%
GI50 [7]: 0.307 µM
Activity [8]: 98%
Activity [9]: 91%
Activity [10]: 104%
Activity [12]: 92%
Activity [14]: 73%
Activity [17]: 122%
GI50 [18]: 2.18 µM
Activity [19]: 102%
Activity [20]: 93%
Activity [21]: 105%
Activity [22]: 86%
Activity [23]: 97%
GI50 [24]: 2.12 µM
Activity [26]: 122%
Activity [27]: 85%
Activity [28]: 101%
Activity [29]: 116%
Structure (SMILES): O=C1Nc2ncccc2/C1=C1/Nc2ncccc2C1=O
Activity [11]: 59.53%
Activity [13]: 0.16%
GI50 [15]: 0.432 µM
Activity [16]: Active
GI50 [25]: 1.07 µM
